According to ChEMBL document CHEMBL4342526, “Exploration of the Structural Space in 4(3H)-Quinazolinone Antibacterials” (J Med Chem, 2020):
Values after ≈ are worked out from the molar mass of the structure shown. Active and inactive are the calls of the source. The calls are words filed in the database; no cut-off is given here.

Tests used:
Enterococcus faecium = assay: Antibacterial activity against Enterococcus faecium NCTC 7171 measured after 16 to 20 hrs by microdilution method; type: functional
In short: (§1)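 CLSI broth microdilution: two-fold serial dilutions in triplicate in cation-adjusted Mueller–Hinton broth with 2% NaCl, inoculum 5 × 10^5 CFU/mL, incubated at 37 °C for 16–20 h. MIC is the lowest concentration preventing visible growth.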

Staphylococcus aureus [1] = assay: Antibacterial activity against Staphylococcus aureus ATCC 29213 measured after 16 to 20 hrs by microdilution method; type: functional; in short: as §1
Staphylococcus aureus [2] = assay: Bacteriostatic activity against clindamycin/erythromycin/spectinomycin-resistant mec-positive Staphylococcus aureus NRS70 assessed as log reduction in bacterial count at 0.5 to 16 times MIC by time-kill assay; type: functional
Staphylococcus aureus [3] = assay: Antibacterial activity against clindamycin/erythromycin/spectinomycin-resistant mec-positive Staphylococcus aureus NRS70 measured after 16 to 20 hrs by microdilution method; type: functional
In short: (§2)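 CLSI broth microdilution; two-fold serial compound dilutions in triplicate in cation-adjusted Mueller–Hinton broth with 2% NaCl, inoculum 5 × 10^5 CFU/mL; 37 °C for 16–20 h; MIC = lowest concentration with no visible growth.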

Bacillus licheniformis = assay: Antibacterial activity against Bacillus licheniformis ATCC 12759 measured after 16 to 20 hrs by microdilution method; type: functional; in short: as §1
Staphylococcus aureus [4] = assay: Antibacterial activity against multi-drug resistant mecA-positive Staphylococcus aureus ATCC 27660 measured after 16 to 20 hrs by microdilution method; type: functional; in short: as §2
Bacillus cereus = assay: Antibacterial activity against Bacillus cereus ATCC 13061 measured after 16 to 20 hrs by microdilution method; type: functional; in short: as §1
Streptococcus pneumoniae = assay: Antibacterial activity against Streptococcus pneumoniae ATCC 49619 measured after 16 to 20 hrs by microdilution method; type: functional; in short: as §1
Staphylococcus aureus [5] = assay: Bactericidal activity against methicillin resistant Staphylococcus aureus NRS70 infected in ICR mouse model of neutropenic thigh infection assessed as log reduction in bacterial count in thigh at 20 mg/kg, sc administered at 8 hrs interval for 3 times starting from 1 hr post infection and measured 24 hrs post infection; type: functional
In short: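 Female ICR mice (6–8 weeks, 20–25 g) made neutropenic with cyclophosphamide 200 mg/kg ip at 4 and 1 days pre-infection; 0.1 mL NRS70 at 1 × 10^6 CFU/mL in brain heart infusion injected into right thigh; drug in 10% DMSO/90% water sc every 8 h ×3 from 1 h post-infection; thigh CFU counted at 24 h; n = 8/group; mean ± SEM, one-way ANOVA with Tukey test.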

Staphylococcus aureus [6] = assay: Antibacterial activity against multi-drug resistant mec-positive Staphylococcus aureus USA300 measured after 16 to 20 hrs by microdilution method; type: functional; in short: as §2
Staphylococcus aureus [7] = assay: Selectivity ratio of MIC for Staphylococcus aureus ATCC 29213 in presence of bovine serum albumin to MIC for Staphylococcus aureus ATCC 29213 in absence of bovine serum albumin; type: functional
In short: (§3)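 S. aureus ATCC29213 MIC was run by CLSI microdilution in cation-adjusted Mueller–Hinton broth plus 2% NaCl, with and without 0.5% bovine serum albumin. Compounds were two-fold serially diluted in triplicate, inoculum was 5 × 10^5 CFU/mL, and plates were incubated at 37 °C for 16–20 h. The endpoint was the lowest concentration with no visible growth.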

[8] = Volume of distribution in ICR mouse at 10 mg/kg, iv by UV-UPLC analysis; type: ADME, organism-based; conditions: in vivo
In short: (§4)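 Female ICR mice, 6–8 weeks old, 20–25 g. Each received 50 μL by tail-vein injection (5 or 10 mg/kg) of a filter-sterilized 2 or 4 mg/mL solution in 20% DMSO/10% Tween-80/70% water. Terminal blood was collected and plasma harvested by centrifugation. Plasma was precipitated with acetonitrile containing internal standard, and the supernatant was analyzed by C18 UPLC with UV detection at 285 nm.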

[9] = target: T1, MecA (Staphylococcus aureus) (UniProt Q7DHH4); assay: (§5) Binding affinity to PBP2a in clindamycin/erythromycin/spectinomycin-resistant mec-positive Staphylococcus aureus NRS70 assessed potentiation of piperacillin and tazobactam-induced bactericidal activity by measuring log reduction in bacterial count at 0.5 times MIC measured after 12 hrs by time-kill assay
T1 sequence (whole entry): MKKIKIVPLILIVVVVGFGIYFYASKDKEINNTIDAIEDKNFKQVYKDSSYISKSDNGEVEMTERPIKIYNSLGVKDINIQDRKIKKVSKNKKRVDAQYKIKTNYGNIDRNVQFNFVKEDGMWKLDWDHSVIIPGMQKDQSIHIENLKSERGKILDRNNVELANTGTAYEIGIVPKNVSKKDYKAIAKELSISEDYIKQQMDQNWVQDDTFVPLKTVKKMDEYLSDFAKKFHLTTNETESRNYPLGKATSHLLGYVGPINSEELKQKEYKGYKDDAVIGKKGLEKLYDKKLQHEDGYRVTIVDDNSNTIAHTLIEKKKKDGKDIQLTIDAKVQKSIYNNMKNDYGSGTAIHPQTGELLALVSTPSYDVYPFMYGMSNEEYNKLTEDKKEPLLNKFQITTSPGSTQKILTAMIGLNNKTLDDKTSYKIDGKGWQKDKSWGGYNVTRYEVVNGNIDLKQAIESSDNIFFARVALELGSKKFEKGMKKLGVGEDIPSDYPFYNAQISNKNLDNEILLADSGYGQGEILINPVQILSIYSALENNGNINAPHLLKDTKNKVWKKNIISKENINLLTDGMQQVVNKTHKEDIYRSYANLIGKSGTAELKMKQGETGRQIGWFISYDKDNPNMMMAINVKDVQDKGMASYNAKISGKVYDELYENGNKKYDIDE

[10] = test system: Staphylococcus epidermidis; assay: Antibacterial activity against Staphylococcus epidermidis ATCC 35547 measured after 16 to 20 hrs by microdilution method; type: functional; in short: as §2
[11] = target: T1, MecA (Staphylococcus aureus); assay: as §5, with “measuring” for “measuring log”, “24” for “12”
Staphylococcus aureus [12] = assay: Antibacterial activity against multi-drug resistant mecA-positive Staphylococcus aureus NRS119 measured after 16 to 20 hrs by microdilution method; type: functional; in short: as §2
[13] = Elimination half life in ICR mouse at 10 mg/kg, po administered via gavage by UV-UPLC analysis; type: ADME, organism-based; conditions: in vivo, read-out: beta t1/2 (converted)
Clostridioides difficile = assay: Antibacterial activity against Clostridium difficile ATCC 43255 measured after 16 to 20 hrs by microdilution method; type: functional
Enterococcus faecalis = assay: Antibacterial activity against Enterococcus faecalis ATCC 29212 measured after 16 to 20 hrs by microdilution method; type: functional; in short: as §1
Staphylococcus aureus [14] = assay: Antibacterial activity against Staphylococcus aureus ATCC 29213 measured after 16 to 20 hrs in presence of bovine serum albumin by microdilution method; type: functional; in short: as §3
[15] = Elimination half life in ICR mouse at 10 mg/kg, iv by UV-UPLC analysis; type: ADME, organism-based; conditions: ICR, in vivo, read-out: beta t1/2; in short: as §4
HeLa = assay: Cytotoxicity against human HeLa cells assessed as reduction in cell viability measured after 16 hrs by XTT assay; type: cell-based
In short: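 HeLa cells (ATCC CCL-2), run in triplicate. Viability was read by XTT, and IC50 was obtained by nonlinear regression.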

Molecule `N#Cc1ccc(/C=C/c2nc3ccccc3c(=O)n2-c2cccc(NC(=O)CCc3cnc[nH]3)c2)cc1` has an MIC (Enterococcus faecium) of 16 µg/mL (≈ 32.9 µM) and an MIC (Staphylococcus aureus [1]) of 8 µg/mL (≈ 16.4 µM).
For `N#Cc1ccc(/C=C/c2nc3ccccc3c(=O)n2-c2cccc(C(=O)O)c2)cc1`, the “log(activity)” value (Staphylococcus aureus [2]) was under 3, the MIC (Staphylococcus aureus [3]) was 2 µg/mL (≈ 5.08 µM) and the MIC (Bacillus licheniformis) was over 128 µg/mL. It also gave an MIC (Staphylococcus aureus [4]) of 2 µg/mL (≈ 5.08 µM), an MIC (Bacillus cereus) of over 128 µg/mL and an MIC (Streptococcus pneumoniae) of 16 µg/mL (≈ 40.7 µM). For the same molecule, the “log(activity)” value (Staphylococcus aureus [5]) was 0.67, the MIC (Staphylococcus aureus [6]) was 0.5 µg/mL (≈ 1.27 µM) and the selectivity ratio (Staphylococcus aureus [7]) was “<=4”. For the same molecule, the Vd [8] was 0.3 L/kg, the log(activity) [9] was over 3 and the MIC [10] was 1 µg/mL (≈ 2.54 µM). For the same molecule, the Activity [11] was “inactive”, the MIC (Staphylococcus aureus [12]) was 1 µg/mL (≈ 2.54 µM) and the half-life [13] was over 20 h. It also gave an MIC (Staphylococcus aureus [1]) of 2 µg/mL (≈ 5.08 µM), an MIC (Clostridioides difficile) of 128 µg/mL (≈ 325 µM) and an MIC (Enterococcus faecalis) of over 128 µg/mL. For the same molecule, the MIC (Staphylococcus aureus [14]) was 8 µg/mL, the half-life [15] was over 20 h and the IC50 (HeLa) was 173 µg/mL (≈ 440 µM).
